Consider 5 compounds from ChEMBL document CHEMBL3745674, “Inhibitors of HIV-1 attachment: The discovery and structure-activity relationships of tetrahydroisoquinolines as replacements for the piperazine benzamide in the 3-glyoxylyl 6-azaindole pharmacophore” (Bioorg Med Chem Lett, 2016).

For orientation: AUC(0-t) means the area under the concentration-time curve up to a stated or last time point. Lower therefore signals low exposure. Broadly, the Cmax is the maximum level reached in the sampled fluid or tissue.

The test system of data set [1] is Liver. Nature of the data set: Drug metabolism in Aroclor-1254-induced rat liver S9 fraction assessed as 1-(1-hydroxy-5-(pyridin-2-yl)-3,4-dihydroisoquinolin-2(1H)-yl)-2-(4-methoxy-7-(3-methyl-1H-1,2,4-triazol-1-yl)-1H-pyrrolo[2,3-c]pyridin-3-yl)ethane-1,2-dione formation incubated at 37 degC for 4.5 hrs. It counts as ADME, subcellular. As to conditions: s9, 4.5 h.

A short description of data set [2]: Permeability of compound at pH 5.5 by PAMPA. It counts as ADME. As to conditions: read-out: permeability. The gist of the method:
(§1)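 Passive permeability by PAMPA at pH 7.4 and pH 5.5, reported in nm/s.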
(The PAMPA barrier holds no transporters, so it reflects passive diffusion.)

Data set [3] can be described thus: AUC(last) in rat at 5 mg/kg, po. The format is ADME, organism-based. As to conditions: in vivo. Details: dose 5 mg/kg, time 0 - last, route oral. The gist of the method:
(§2)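 Oral dosing in rat at 5 mg/kg in PEG 400/ethanol (90:10 v/v) vehicle.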

Data set [4] can be described thus: Cmax in rat at 5 mg/kg, po. Also noted: dose 5 mg/kg, route oral. As to conditions: in vivo. The format is ADME, organism-based. The method in brief:
as §2

Data set [5] is described as follows: Permeability of compound at pH 7.4 by PAMPA. As to conditions: read-out: permeability. The format is ADME. The gist of the method:
as §1

Data set [6] can be described thus: Volume of distribution at steady state in rat at 1 mg/kg, iv. The format is ADME, organism-based. Particulars: in vivo, read-out: Vdss. The gist of the method: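 Intravenous dosing in rat at 1 mg/kg. Plasma clearance and volume of distribution were determined.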
The test system of data set [7] is Liver. Nature of the data set: Drug level in Aroclor-1254-induced rat liver S9 fraction treated with 1-(4-methoxy-7-(3-methyl-1H-1,2,4-triazol-1-yl)-1H-pyrrolo[2,3-c]pyridin-3-yl)-2-(5-(pyridin-2-yl)-3,4-dihydroisoquinolin-2(1H)-yl)ethane-1,2-dione assessed as compound formation incubated at 37 degC for 4.5 hrs. It counts as ADME, subcellular. Particulars: s9, 4.5 h.

For the compound `COc1cnc(-n2cnc(C)n2)c2[nH]cc(C(=O)C(=O)N3CCc4c(cccc4-c4ccccn4)C3)c12`, the Drug metabolism result with Liver [1] was “metabolite_detected”.

Take `COc1cnc(-c2cc(C(=O)O)[nH]n2)c2[nH]cc(C(=O)C(=O)N3CCc4c(cccc4-c4ccccn4)C3)c12`: the Papp in data set [2] worked out at 3.2 ×10⁻⁶ cm/s.

Turning to `COc1cnc(-n2cnc(C)n2)c2[nH]cc(C(=O)C(=O)N3CCN(C(=O)c4ccccc4)CC3)c12`, in data set [3], the area under the curve AUC(0-t) was found to be 52 µM·h. Further, the highest level in data set [4] (Cmax) was 6.4 µM.

`COc1cnc(-n2cnc(C)n2)c2[nH]cc(C(=O)C(=O)N3CCc4c(ncnc4-c4ccccn4)C3)c12` came in with an AUC(0-t) in data set [3] of 41 µM·h. Further, the Papp in data set [2] was determined as 24.4 ×10⁻⁶ cm/s; in data set [5] it was 29.4 ×10⁻⁶ cm/s. The Vd in data set [6] is 0.33 L/kg. This compound had a Cmax in data set [4] of 10 µM.

For the compound `COc1cnc(-n2cnc(C)n2)c2[nH]cc(C(=O)C(=O)N3CCc4c(-c5ccccn5)cccc4C3O)c12` (stereo not given), in the data set on Liver [7], the Drug metabolism entry is on record as “metabolite_detected”.
